Measurements taken from ChEMBL document CHEMBL2169794, “Induction of apoptosis by 3-amino-6-(3-aminopropyl)-5,6-dihydro-5,11-dioxo-11H-indeno[1,2-c]isoquinoline via modulation of MAPKs (p38 and c-Jun N-terminal kinase) and c-Myc in HL-60 human leukemia cells” (J Nat Prod, 2012).
Activity calls are given as the source filed them. No cut-off for these calls is given here.

Legend:
HL-60 [1] = test: Induction of apoptosis in human HL60 cells assessed as early apoptotic cells level at 2 uM incubated for 24 hrs by annexinV/7-AAD double staining based flow cytometry (reference value: 3.68%); assay type: functional
HL-60 [2] = test: Induction of apoptosis in human HL60 cells assessed as viable cells level at 2 uM incubated for 24 hrs by annexinV/7-AAD double staining based flow cytometry (reference value: 92.44%); assay type: functional
HL-60 [3] = test: Induction of apoptosis in human HL60 cells assessed as viable cells level at 1 uM incubated for 24 hrs by annexinV/7-AAD double staining based flow cytometry (reference value: 92.44%); assay type: functional
HL-60 [4] = test: Cell cycle arrest in human HL60 cells assessed as accumulation at subG0/G1 phase at 1 uM by NIM-DAPI staining based flow cytometry (reference value: 2.8 +/- 0.8%); assay type: functional
HL-60 [5] = test: Cell cycle arrest in human HL60 cells assessed as accumulation at subG0/G1 phase at 0.5 uM by NIM-DAPI staining based flow cytometry (reference value: 2.8 +/- 0.8%); assay type: functional
HL-60 [6] = test: Cell cycle arrest in human HL60 cells assessed as accumulation at subG0/G1 phase at 0.25 uM by NIM-DAPI staining based flow cytometry (reference value: 2.8 +/- 0.8%); assay type: functional
HL-60 [7] = test: Cell cycle arrest in human HL60 cells assessed as accumulation at subG0/G1 phase at 0.125 uM by NIM-DAPI staining based flow cytometry (reference value: 2.8 +/- 0.8%); assay type: functional
HL-60 [8] = test: Cell cycle arrest in human HL60 cells assessed as accumulation at subG0/G1 phase at 0.0625 uM by NIM-DAPI staining based flow cytometry (reference value: 2.8 +/- 0.8%); assay type: functional
HL-60 [9] = test: Cell cycle arrest in human HL60 cells assessed as accumulation at G2/M phase at 0.5 uM by NIM-DAPI staining based flow cytometry (reference value: 13.2 +/- 2.8%); assay type: functional
HL-60 [10] = test: Cell cycle arrest in human HL60 cells assessed as accumulation at G2/M phase at 0.25 uM by NIM-DAPI staining based flow cytometry (reference value: 13.2 +/- 2.8%); assay type: functional
HL-60 [11] = test: Cell cycle arrest in human HL60 cells assessed as accumulation at G2/M phase at 0.125 uM by NIM-DAPI staining based flow cytometry (reference value: 13.2 +/- 2.8%); assay type: functional
HL-60 [12] = test: Antiproliferative activity against human HL60 cells after 96 hrs by MTT assay; assay type: functional, cell-based; details: HL-60, 96 h
Procedure, shortened: (§1)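 HL-60 cells seeded at 2×10^4 per well, treated after 24 h with serial dilutions (0.0625-1 µM) for 24, 48, 72 or 96 h; DMSO 0.1% vehicle control. MTT added (final 500 µg/mL) for 4 h, formazan dissolved in DMSO, OD at 540 nm. Inhibition calculated relative to vehicle control after subtracting time-zero reading; IC50 by curve fitting; n = 6 per group.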

HL-60 [13] = test: Antiproliferative activity against human HL60 cells after 72 hrs by MTT assay; assay type: functional, cell-based; details: HL-60, 72 h; procedure, shortened: as §1
HL-60 [14] = test: Antiproliferative activity against human HL60 cells after 48 hrs by MTT assay; assay type: functional, cell-based; details: HL-60, 48 h; procedure, shortened: as §1
HL-60 [15] = test: Reduction in mitochondrial transmembrane electric potential in human HL60 cells 1 uM incubated for 96 hrs by DiOC6(3) dye staining based flow cytometry; assay type: functional, cell-based
Procedure, shortened: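 HL-60 cells given DMSO vehicle or 1 µM test agent for 96 h, then loaded with 100 nM DiOC6(3) for 30 min at 37 °C. After washing and resuspension in PBS, the cells were read at once by flow cytometry in FL-1.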

HL-60 [16] = test: Antiproliferative activity against human HL60 cells after 24 hrs by MTT assay; assay type: functional, cell-based; details: HL-60, 24 h; procedure, shortened: as §1
HL-60 [17] = test: Cell cycle arrest in human HL60 cells assessed as accumulation at G2/M phase at 0.0625 uM by NIM-DAPI staining based flow cytometry (reference value: 13.2 +/- 2.8%); assay type: functional
HL-60 [18] = test: Induction of apoptosis assessed as increase in caspase 3/7 enzyme activity in human HL60 cells at 1 uM incubated for 24 to 72 hrs by luminometry relative to untreated control; assay type: functional
Procedure, shortened: (§2)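 HL-60 cells treated with serial dilutions in 96-well plates for 24, 48 and 72 h. Luminogenic caspase-3/7, caspase-8 or caspase-9 substrate reagent added for 3 h at room temperature, then luminescence read. Results are expressed as fold over DMSO vehicle control.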

HL-60 [19] = test: Down regulation of c-Myc protein expression in human HL60 cells at 1 uM after 2 hrs by Western blot method; assay type: functional, cell-based
Procedure, shortened: (§3)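 HL-60 cells exposed to 1 µM test agent for the indicated times, then lysed. 15 µg protein run on 12% SDS-PAGE, blotted to PVDF, probed overnight at 4 °C with antibodies to phospho- or total ERK1/2, p38 (Thr180/Tyr182), SAPK/JNK (Thr183/Tyr185) or c-Myc. HRP secondary, chemiluminescent read-out.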

[20] = target: MAP kinase p38 (Homo sapiens) (UniProt O15264+Q15759+Q16539+P53778); test: Induction of p38 MAPK phosphorylation in human HL60 cells at 1 uM incubated for 1 to 24 hrs by Western blot method; assay type: cell-based; details: HL-60; procedure, shortened: as §3
[21] = target: c-Jun N-terminal kinase, JNK (Homo sapiens) (UniProt P45983+P53779+P45984); test: Induction of JNK phosphorylation in human HL60 cells at 1 uM incubated for 1 to 24 hrs by Western blot method; assay type: cell-based; details: HL-60; procedure, shortened: as §3
HL-60 [22] = test: Effect on total p38MAPK protein expression in human HL60 cells at 1 uM incubated for 1 to 24 hrs by Western blot method; assay type: functional, cell-based; procedure, shortened: as §3
HL-60 [23] = test: Effect on total SAPK/JNK protein expression in human HL60 cells at 1 uM incubated for 1 to 24 hrs by Western blot method; assay type: functional, cell-based; procedure, shortened: as §3
HL-60 [24] = test: Effect on total ERK1/2 protein expression in human HL60 cells at 1 uM incubated for 1 to 24 hrs by Western blot method; assay type: functional, cell-based; procedure, shortened: as §3
HL-60 [25] = test: Induction of apoptosis assessed as increase in caspase 8 enzyme activity in human HL60 cells at 1 uM incubated for 24 to 72 hrs by luminometry relative to untreated control; assay type: functional, cell-based; procedure, shortened: as §2
HL-60 [26] = test: Induction of apoptosis assessed as increase in caspase 9 enzyme activity in human HL60 cells at 1 uM incubated for 24 to 72 hrs by luminometry relative to untreated control; assay type: functional; procedure, shortened: as §2
HL-60 [27] = test: Induction of cleaved caspase 7 expression in human HL60 cells at 0.25 to 2 uM incubated for 24 hrs by Western blotting method; assay type: functional, cell-based
Procedure, shortened: (§4)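 HL-60 cells exposed for 24 h to the stated concentrations and lysed; protein measured by Bradford. Lysate (15 µg) run on 12% SDS-PAGE and transferred to PVDF. Blocked in 5% milk/TBST for 1 h, primary antibody overnight at 4 °C, HRP secondary for 2 h at room temperature, chemiluminescent detection.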

HL-60 [28] = test: Induction of cleaved caspase 3 expression in human HL60 cells at 0.25 to 2 uM incubated for 24 hrs by Western blotting method; assay type: functional, cell-based; procedure, shortened: as §4
HL-60 [29] = test: Induction of PARP cleavage in human HL60 cells 2 uM incubated for 24 hrs by Western blot method; assay type: functional, cell-based; procedure, shortened: as §4
HL-60 [30] = test: Induction of PARP cleavage in human HL60 cells 1 uM incubated for 24 hrs by Western blot method; assay type: functional, cell-based; procedure, shortened: as §4
HL-60 [31] = test: Induction of apoptosis in human HL60 cells assessed as necrotic cells level at 2 uM incubated for 24 hrs by annexinV/7-AAD double staining based flow cytometry (reference value: 3.45%); assay type: functional
HL-60 [32] = test: Induction of apoptosis in human HL60 cells assessed as necrotic cells level at 1 uM incubated for 24 hrs by annexinV/7-AAD double staining based flow cytometry (reference value: 3.45%); assay type: functional
HL-60 [33] = test: Induction of apoptosis in human HL60 cells assessed as late apoptotic cells level at 2 uM incubated for 24 hrs by annexinV/7-AAD double staining based flow cytometry (reference value: 0.43%); assay type: functional
HL-60 [34] = test: Induction of apoptosis in human HL60 cells assessed as late apoptotic cells level at 1 uM incubated for 24 hrs by annexinV/7-AAD double staining based flow cytometry (reference value: 0.43%); assay type: functional
HL-60 [35] = test: Induction of apoptosis in human HL60 cells assessed as early apoptotic cells level at 1 uM incubated for 24 hrs by annexinV/7-AAD double staining based flow cytometry (reference value: 3.68%); assay type: functional

For `Cl.Cl.NCCCn1c2c(c3ccc(N)cc3c1=O)C(=O)c1ccccc1-2`, the Activity (HL-60 [1]) was 51.56%, the Activity (HL-60 [2]) was 37.6% and the Activity (HL-60 [3]) was 57.62%. It also gave an Activity (HL-60 [4]) of 26.5%, an Activity (HL-60 [5]) of 11.1% and an Activity (HL-60 [6]) of 6.1%. The Activity (HL-60 [7]) was 6%, the Activity (HL-60 [8]) was 4.6% and the Activity (HL-60 [9]) was 27.6%. It also gave an Activity (HL-60 [10]) of 45%, an Activity (HL-60 [11]) of 39.6% and an IC50 (HL-60 [12]) of 86 nM. The IC50 (HL-60 [13]) was 150 nM, the IC50 (HL-60 [14]) was 350 nM and the Activity (HL-60 [15]) was “Active”. The IC50 (HL-60 [16]) was 800 nM, the Activity (HL-60 [17]) was 22% and the “fold change (FC)” value (HL-60 [18]) was 12.6. The Activity (HL-60 [19]) was “Active”, the Activity [20] was “Active” and the Activity [21] was “Active”. The Activity (HL-60 [22]) was “inactive”, the Activity (HL-60 [23]) was “inactive” and the Activity (HL-60 [24]) was “inactive”. The Activity (HL-60 [25]) was “inactive”, the “fold change (FC)” value (HL-60 [26]) was 7.8 and the Activity (HL-60 [27]) was “Active”. The Activity (HL-60 [28]) was “Active”, the Activity (HL-60 [29]) was “Active” and the Activity (HL-60 [30]) was “Active”. The Activity (HL-60 [31]) was 4.57%, the Activity (HL-60 [32]) was 2.99% and the Activity (HL-60 [33]) was 6.27%. It also gave an Activity (HL-60 [34]) of 5.21% and an Activity (HL-60 [35]) of 34.18%.
